We go through 8 compounds from ChEMBL document CHEMBL1135734, “Side-chain lactam-bridge conformational constraints differentiate the activities of salmon and human calcitonins and reveal a new design concept for potent calcitonin analogues” (J Med Chem, 2002).

Structures are written as SMILES. Positions of bridges follow the written chain, without caps; N, C: chain ends. Non-standard residues stand in square brackets, D forms with d. Residues, ends and D or L forms follow the SMILES beside them. Nle = CCCC[C@H](N)C(=O)O

Broadly, the Ki is the dissociation constant of the complex between target and ligand, obtained from inhibition or displacement. The IC50 is the concentration that inhibits the measured activity by half.

Assay [1] has as its target T1, Calcitonin receptor (Rattus norvegicus) (UniProt P32214).
T1 sequence (whole entry): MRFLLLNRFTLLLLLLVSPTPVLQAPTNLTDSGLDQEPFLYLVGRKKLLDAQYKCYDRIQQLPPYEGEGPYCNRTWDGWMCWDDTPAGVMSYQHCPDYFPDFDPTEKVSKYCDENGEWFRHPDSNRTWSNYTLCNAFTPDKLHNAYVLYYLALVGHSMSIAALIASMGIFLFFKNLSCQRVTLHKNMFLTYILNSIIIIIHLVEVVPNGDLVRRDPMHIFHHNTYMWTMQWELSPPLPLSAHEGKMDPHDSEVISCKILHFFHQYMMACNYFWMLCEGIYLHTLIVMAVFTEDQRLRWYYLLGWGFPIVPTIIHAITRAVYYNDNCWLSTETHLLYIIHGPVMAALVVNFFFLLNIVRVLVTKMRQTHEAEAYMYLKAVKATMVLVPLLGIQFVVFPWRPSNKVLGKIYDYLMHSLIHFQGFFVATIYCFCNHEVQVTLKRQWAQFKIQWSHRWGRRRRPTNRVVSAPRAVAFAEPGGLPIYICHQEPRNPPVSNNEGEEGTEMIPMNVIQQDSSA
As to the kind of experiment: Affinity for calcitonin receptor of rat brain relative to [125I]-salmon calcitonin. The procedure, abridged:
(§1)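 Male Sprague–Dawley rat (250–350 g) brain membranes (~0.63 mg protein/tube) were shaken on ice for 30 min with 10 pM final [125I-Tyr22]sCT and competitor in 50 mM Tris-HCl pH 7.4 with 34 μM bacitracin. Tubes were centrifuged and the pellets washed, SDS-solubilized and scintillation counted. Nonspecific binding was taken with 1 μM sCT. IC50 came from probit analysis, and relative affinity set sCT = 100%.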

Assay [2] addresses T2, Calcitonin receptor (Homo sapiens) (UniProt P30988).
T2 sequence (whole entry): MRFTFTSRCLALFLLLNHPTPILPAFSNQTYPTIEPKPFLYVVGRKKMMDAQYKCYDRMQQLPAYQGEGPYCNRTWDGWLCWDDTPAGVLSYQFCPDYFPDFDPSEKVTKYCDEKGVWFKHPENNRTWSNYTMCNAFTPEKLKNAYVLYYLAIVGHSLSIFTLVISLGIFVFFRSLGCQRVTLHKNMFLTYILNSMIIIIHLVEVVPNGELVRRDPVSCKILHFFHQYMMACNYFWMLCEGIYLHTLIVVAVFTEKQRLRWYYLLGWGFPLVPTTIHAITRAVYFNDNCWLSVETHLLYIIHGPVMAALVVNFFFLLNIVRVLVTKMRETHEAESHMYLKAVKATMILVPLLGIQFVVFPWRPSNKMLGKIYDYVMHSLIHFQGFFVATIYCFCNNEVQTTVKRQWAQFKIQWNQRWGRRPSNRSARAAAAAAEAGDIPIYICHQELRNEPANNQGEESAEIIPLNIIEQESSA

In assay [3] the target is T3, Calcitonin receptor (Homo sapiens, UniProt P30988).
T3 sequence (P30988 whole entry): T2 sequence (whole entry)
As to the kind of experiment: Inhibition of [125I]-salmon calcitonin (sCT) binding to human calcitonin receptor I1 expressed in HEK293 cells. It is filed as cell-based. The settings on record: hek293.

Assay [4] concerns the target T4, Calcitonin receptor (Rattus norvegicus, UniProt P32214).
T4 sequence (P32214 whole entry): T1 sequence (whole entry)
Kind of assay: Displacement of [125I]-salmon calcitonin (sCT) from calcitonin receptor of rat brain. In a few lines: as §1
Background: In a radioligand displacement assay an active substance lowers the binding of a labelled ligand.

For `CC[C@H](C)[C@H](NC(=O)[C@H](C)NC(=O)[C@@H](NC(=O)[C@H](CCC(N)=O)NC(=O)[C@@H]1CCCN1C(=O)[C@H](Cc1ccccc1)NC(=O)[C@@H](N[C@@H](Cc1c[nH]cn1)C(=O)N[C@@H](Cc1ccccc1)C(=O)[C@@H]1CCCN1C(=O)[C@H](CC(N)=O)NC(=O)[C@H](Cc1ccccc1)NC(=O)[C@H](CC(=O)O)NC(=O)[C@H](CCC(N)=O)NC(=O)[C@@H](NC(=O)[C@H](Cc1ccc(O)cc1)NC(=O)[C@@H](NC(=O)CNC(=O)[C@H](CC(C)C)NC(=O)[C@H](CCSC)NC(=O)[C@H](CS)NC(=O)[C@@H](NC(=O)[C@H](CO)NC(=O)[C@H](CC(C)C)NC(=O)[C@H](CC(N)=O)NC(=O)CNC(=O)[C@@H](N)CS)[C@@H](C)O)[C@@H](C)O)[C@@H](C)O)[C@@H](C)O)[C@H](C)O)C(=O)NCC(=O)N[C@H](C(=O)NCC(=O)N[C@@H](C)C(=O)N1CCC[C@H]1C(N)=O)C(C)C`, the Relative affinity in assay [1] came to 0.02. In assay [2], the ED50 amounted to 99 nM.
Consider `CC[C@H](C)[C@H](NC(=O)[C@H](C)NC(=O)[C@@H](NC(=O)[C@H](CCC(N)=O)NC(=O)[C@H]1CCCN1C(=O)[C@H](Cc1ccccc1)NC(=O)[C@@H](N[C@@H](Cc1c[nH]cn1)C(=O)N1CCC[C@H]1C(=O)[C@H](CCCCN)NC(=O)[C@H](CC(N)=O)NC(=O)[C@H](Cc1ccccc1)NC(=O)[C@H](CC(=O)O)NC(=O)[C@H](CCC(N)=O)NC(=O)[C@@H](NC(=O)[C@H](Cc1ccc(O)cc1)NC(=O)[C@@H](NC(=O)CNC(=O)[C@H](CC(C)C)NC(=O)[C@H](CCSC)NC(=O)[C@H](CS)NC(=O)[C@@H](NC(=O)[C@H](CO)NC(=O)[C@H](CC(C)C)NC(=O)[C@H](CC(N)=O)NC(=O)CNC(=O)[C@@H](N)CS)[C@@H](C)O)[C@@H](C)O)[C@@H](C)O)[C@@H](C)O)[C@@H](C)O)C(=O)NCC(=O)N[C@H](C(=O)NCC(=O)N[C@@H](C)C(=O)N1CCC[C@@H]1C(N)=O)C(C)C`, for which, in assay [1], the Relative affinity was less than 0.0075. For the same compound, the ED50 in assay [2] was 22 nM.
Turning to `CC(C)C[C@H](NC(=O)[C@H](CCCCN)NC(=O)CNC(=O)[C@H](CC(C)C)NC(=O)[C@@H](NC(=O)[C@H](CS)NC(=O)[C@@H](NC(=O)[C@H](CO)NC(=O)[C@H](CC(C)C)NC(=O)[C@H](CC(N)=O)NC(=O)[C@H](CO)NC(=O)[C@@H](N)CS)[C@@H](C)O)C(C)C)C(=O)N[C@@H](CO)C(=O)N[C@@H](CCC(N)=O)C(=O)N[C@@H](CCC(=O)O)C(=O)N[C@@H](CC(C)C)C(=O)N[C@H]1CC(=O)NCCC[C@@H](C(=O)N[C@@H](Cc2ccc(O)cc2)C(=O)N2CCC[C@@H]2C(=O)N[C@@H](CCCN=C(N)N)C(=O)N[C@H](C(=O)N[C@@H](CC(N)=O)C(=O)N[C@H](C(=O)NCC(=O)N[C@@H](CO)C(=O)NCC(=O)N[C@H](C(=O)N2CCC[C@@H]2C(N)=O)[C@@H](C)O)[C@@H](C)O)[C@@H](C)O)NC(=O)[C@H](CCC(N)=O)NC(=O)[C@H](CC(C)C)NC(=O)[C@H](CCCCN)NC1=O`, the Relative affinity in assay [1] amounted to 120. Also, the ED50 in assay [2] was determined as 0.091 nM.
Take `CC[C@H](C)[C@H](NC(=O)[C@H](C)NC(=O)[C@@H](NC(=O)[C@H](CCC(N)=O)NC(=O)[C@@H]1CCCN1C(=O)[C@H](Cc1ccccc1)NC(=O)[C@@H](NC(=O)[C@H](Cc1cnc[nH]1)NC(=O)CNC(=O)[C@@H]1CCCN1C(=O)[C@H](CC(N)=O)NC(=O)[C@H](Cc1ccccc1)NC(=O)[C@H](CC(=O)O)NC(=O)[C@H](CCC(N)=O)NC(=O)[C@@H](NC(=O)[C@H](Cc1ccc(O)cc1)NC(=O)[C@@H](NC(=O)CNC(=O)[C@H](CC(C)C)NC(=O)[C@H](CCSC)NC(=O)[C@@H]1CSSC[C@H](N)C(=O)NCC(=O)N[C@@H](CC(N)=O)C(=O)N[C@@H](CC(C)C)C(=O)N[C@@H](CO)C(=O)N[C@@H]([C@@H](C)O)C(=O)N1)[C@@H](C)O)[C@@H](C)O)[C@@H](C)O)[C@@H](C)O)C(=O)NCC(=O)N[C@H](C(=O)NCC(=O)N[C@@H](C)C(=O)N1CCC[C@H]1C(N)=O)C(C)C` (H-CGNLSTCMLGTYTQDFNPGHTFPQTAIGVGAP-NH2; disulfide 1-7): at Calcitonin receptor [3], the inhibition constant Ki is greater than 2500 nM. The half-inhibitory concentration (IC50) on Calcitonin receptor [4] was greater than 5000 nM.
In the case of `CCCC[C@H](NC(=O)[C@H](Cc1c[nH]cn1)NC(=O)[C@H](CC(C)C)NC(=O)[C@H](CCCCN)NC(=O)[C@H](CC(N)=O)NC(=O)[C@H](CC(C)C)NC(=O)[C@H](CCC(=O)O)NC(=O)[C@H](CCC(N)=O)NC(=O)[C@H](CO)NC(=O)[C@H](CC(C)C)NC(=O)[C@H](CCCCN)NC(=O)CNC(=O)[C@H](CC(C)C)NC(=O)[C@@H](NC(=O)[C@@H]1CSSC[C@H](N)C(=O)N[C@@H](CO)C(=O)N[C@@H](CC(N)=O)C(=O)N[C@@H](CC(C)C)C(=O)N[C@@H](CO)C(=O)N[C@@H]([C@@H](C)O)C(=O)N1)C(C)C)C(=O)N[C@@H](Cc1ccc(O)cc1)C(=O)N1CCC[C@H]1C(=O)N[C@@H](CCCN=C(N)N)C(=O)N[C@H](C(=O)N[C@@H](CC(N)=O)C(=O)N[C@H](C(=O)NCC(=O)N[C@@H](CO)C(=O)NCC(=O)N[C@H](C(=O)N1CCC[C@H]1C(N)=O)[C@@H](C)O)[C@@H](C)O)[C@@H](C)O` (H-CSNLSTCVLGKLSQELNKLH[Nle]YPRTNTGSGTP-NH2; disulfide 1-7), the inhibition constant Ki at Calcitonin receptor [3] was found to be 0.069 nM. Further, the half-maximal inhibitory concentration (IC50) on Calcitonin receptor [4] worked out at 0.408 nM.
For `CC(C)C[C@H](NC(=O)[C@H](CCCCN)NC(=O)CNC(=O)[C@H](CC(C)C)NC(=O)[C@@H](NC(=O)[C@H](CS)NC(=O)[C@@H](NC(=O)[C@H](CO)NC(=O)[C@H](CC(C)C)NC(=O)[C@H](CC(N)=O)NC(=O)[C@H](CO)NC(=O)[C@@H](N)CS)[C@@H](C)O)C(C)C)C(=O)N[C@@H](CO)C(=O)N[C@@H](CCC(N)=O)C(=O)N[C@@H](CCC(=O)O)C(=O)N[C@@H](CC(C)C)C(=O)N[C@H]1CC(=O)NCCC[C@@H](C(=O)N[C@@H](Cc2ccc(O)cc2)C(=O)N2CCC[C@H]2C(=O)N[C@@H](CCCN=C(N)N)C(=O)N[C@H](C(=O)N[C@@H](CC(N)=O)C(=O)N[C@H](C(=O)NCC(=O)N[C@@H](CO)C(=O)NCC(=O)N[C@H](C(=O)N2CCC[C@H]2C(N)=O)[C@@H](C)O)[C@@H](C)O)[C@@H](C)O)NC(=O)[C@H](CCC(N)=O)NC(=O)[C@H](CC(C)C)NC(=O)[C@H](CCCCN)NC1=O`, the Ki on Calcitonin receptor [3] stood at 0.023 nM. For the same compound, the IC50 on Calcitonin receptor [4] amounted to 0.326 nM.
As to `CC(C)C[C@H](NC(=O)[C@H](CCCCN)NC(=O)CNC(=O)[C@H](CC(C)C)NC(=O)[C@@H](NC(=O)[C@H](CS)NC(=O)[C@@H](NC(=O)[C@H](CO)NC(=O)[C@H](CC(C)C)NC(=O)[C@H](CC(N)=O)NC(=O)[C@H](CO)NC(=O)[C@@H](N)CS)[C@@H](C)O)C(C)C)C(=O)N[C@@H](CO)C(=O)N[C@@H](CCC(N)=O)C(=O)N[C@@H](CCC(=O)O)C(=O)N[C@@H](CC(C)C)C(=O)N[C@H]1CC(=O)NCCCC[C@@H](C(=O)N[C@@H](Cc2ccc(O)cc2)C(=O)N2CCC[C@H]2C(=O)N[C@@H](CCCN=C(N)N)C(=O)N[C@H](C(=O)N[C@@H](CC(N)=O)C(=O)N[C@H](C(=O)NCC(=O)N[C@@H](CO)C(=O)NCC(=O)N[C@H](C(=O)N2CCC[C@H]2C(N)=O)[C@@H](C)O)[C@@H](C)O)[C@@H](C)O)NC(=O)[C@H](Cc2c[nH]cn2)NC(=O)[C@H](CC(C)C)NC(=O)[C@H](CCCCN)NC1=O` (H-CSNLSTCVLGKLSQELDKLHKYPRTNTGSGTP-NH2; lactam 17-21), at Calcitonin receptor [3], the Ki was 0.05 nM. In addition, the IC50 at Calcitonin receptor [4] turned out to be 0.18 nM.
Regarding `CC[C@H](C)[C@H](NC(=O)[C@H](C)NC(=O)[C@@H](NC(=O)[C@H](CCC(N)=O)NC(=O)[C@@H]1CCCN1C(=O)[C@H](Cc1ccccc1)NC(=O)[C@@H](NC(=O)[C@H](Cc1cnc[nH]1)NC(=O)[C@H](Cc1ccccc1)NC(=O)[C@@H]1CCCN1C(=O)[C@H](CC(N)=O)NC(=O)[C@H](Cc1ccccc1)NC(=O)[C@H](CC(=O)O)NC(=O)[C@H](CCC(N)=O)NC(=O)[C@@H](NC(=O)[C@H](Cc1ccc(O)cc1)NC(=O)[C@@H](NC(=O)CNC(=O)[C@H](CC(C)C)NC(=O)[C@H](CCSC)NC(=O)[C@@H]1CSSC[C@H](N)C(=O)NCC(=O)N[C@@H](CC(N)=O)C(=O)N[C@@H](CC(C)C)C(=O)N[C@@H](CO)C(=O)N[C@@H]([C@@H](C)O)C(=O)N1)[C@@H](C)O)[C@@H](C)O)[C@@H](C)O)[C@@H](C)O)C(=O)NCC(=O)N[C@H](C(=O)NCC(=O)N[C@@H](C)C(=O)N1CCC[C@H]1C(N)=O)C(C)C` (H-CGNLSTCMLGTYTQDFNPFHTFPQTAIGVGAP-NH2; disulfide 1-7), the inhibitory constant (Ki) at Calcitonin receptor [3] amounted to 1230 nM. Also, the IC50 at Calcitonin receptor [4] was 1910 nM.
